Columns and labels:
Type in all cases: functional
[1] = system: 786-0; assay: Cytotoxicity against human 786-0 cells assessed as cell growth at 0.01 uM after 48 hrs by sulforhodamine B assay; conditions: 786-0, 48 h, read-out: Activity
Summary of the method: (§1)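 NCI-60 five-dose screen. Cells were grown in RPMI 1640 with 5% FBS and 2 mM L-glutamine and preincubated 24 h. Compound (DMSO stock) was tested at 0.01, 0.1, 1, 10 and 100 µM for 48 h at 37 °C. Cells were fixed in situ with cold TCA (final 10%) and stained with 0.4% SRB. A515 was read, and percent growth was calculated against time-zero and control plates.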

[2] = system: MOLT-4; assay: Cytotoxicity against human MOLT4 cells assessed as cell growth at 0.1 uM after 48 hrs by sulforhodamine B assay; conditions: MOLT-4, 48 h, read-out: Activity
[3] = system: NCI-H322M; assay: Cytotoxicity against human NCI-H322M cells assessed as cell growth at 0.1 uM after 48 hrs by sulforhodamine B assay; conditions: read-out: Activity
[4] = system: NCI-H460; assay: Cytotoxicity against human NCI-H460 cells assessed as cell growth at 0.1 uM after 48 hrs by sulforhodamine B assay; conditions: NCI-H460, 48 h, read-out: Activity
[5] = system: SW-620; assay: Cytotoxicity against human SW620 cells assessed as cell growth at 0.1 uM after 48 hrs by sulforhodamine B assay; conditions: SW-620, 48 h, read-out: Activity
[6] = system: Malme-3M; assay: Cytotoxicity against human MALME-3M cells assessed as cell growth at 0.1 uM after 48 hrs by sulforhodamine B assay; conditions: read-out: Activity
[7] = system: LOX IMVI; assay: Cytotoxicity against human LOXIMVI cells assessed as cell growth at 100 uM after 48 hrs by sulforhodamine B assay; conditions: read-out: Activity
[8] = system: MDA-MB-435; assay: Cytotoxicity against human MDA-MB-435 cells assessed as cell growth at 100 uM after 48 hrs by sulforhodamine B assay; conditions: MDA-MB-435, 48 h, read-out: Activity
[9] = system: SK-OV-3; assay: Cytotoxicity against human SKOV3 cells assessed as cell growth at 100 uM after 48 hrs by sulforhodamine B assay; conditions: SK-OV-3, 48 h, read-out: Activity
[10] = system: ACHN; assay: Cytotoxicity against human ACHN cells assessed as cell growth at 100 uM after 48 hrs by sulforhodamine B assay; conditions: read-out: Activity; summary of the method: as §1
[11] = system: MDA-MB-231; assay: Cytotoxicity against human MDA-MB-231 cells assessed as cell growth at 0.1 uM after 48 hrs by sulforhodamine B assay; conditions: MDA-MB-231, 48 h, read-out: Activity
[12] = system: T47D; assay: Cytotoxicity against human T47D cells assessed as cell growth at 0.1 uM after 48 hrs by sulforhodamine B assay; conditions: read-out: Activity
[13] = system: M14; assay: Cytotoxicity against human M14 cells assessed as cell growth at 1 uM after 48 hrs by sulforhodamine B assay; conditions: M14, 48 h, read-out: Activity
[14] = system: HOP-62; assay: Cytotoxicity against human HOP62 cells assessed as cell growth at 10 uM after 48 hrs by sulforhodamine B assay; conditions: HOP-62, 48 h, read-out: Activity
Summary of the method: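 Five-dose NCI panel run at 0.01, 0.1, 1, 10 and 100 µM. Cells were in RPMI 1640 with 5% FBS and 2 mM L-glutamine, seeded at 5000–40,000 cells/well and pre-incubated 24 h. Drug was diluted from a DMSO stock into medium with 50 µg/ml gentamicin. Exposure was 48 h at 37 °C, 5% CO2. Cells were fixed with cold TCA and stained with 0.4% SRB, read at 515 nm. Percent growth came from time-zero, control and test absorbances.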

[15] = system: TK-10; assay: Cytotoxicity against human TK10 cells assessed as cell growth at 10 uM after 48 hrs by sulforhodamine B assay; conditions: TK-10, 48 h, read-out: Activity
[16] = system: UO-31; assay: Cytotoxicity against human UO31 cells assessed as cell growth at 10 uM after 48 hrs by sulforhodamine B assay; conditions: UO-31, 48 h, read-out: Activity
[17] = system: MDA-MB-231; assay: Cytotoxicity against human MDA-MB-231 cells assessed as cell growth at 10 uM after 48 hrs by sulforhodamine B assay; conditions: MDA-MB-231, 48 h, read-out: Activity
[18] = system: SR; assay: Cytotoxicity against human SR cells assessed as cell growth at 100 uM after 48 hrs by sulforhodamine B assay; conditions: read-out: Activity
[19] = system: NCI-H23; assay: Cytotoxicity against human NCI-H23 cells assessed as cell growth at 100 uM after 48 hrs by sulforhodamine B assay; conditions: NCI-H23, 48 h, read-out: Activity
[20] = system: IGROV-1; assay: Cytotoxicity against human IGROV1 cells assessed as cell growth at 10 '-5 M after 48 hrs by sulforhodamine B assay; conditions: IGROV-1, 48 h, read-out: Activity
[21] = Cytotoxicity against human Hs 578T cells assessed as cell growth at 10 '-5 M after 48 hrs by sulforhodamine B assay; conditions: read-out: Activity
Summary of the method: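 Primary one-dose screen across the NCI 60-line panel at 10 µM. Cells were grown in RPMI 1640 with 5% FBS and 2 mM L-glutamine and held 24 h before drug. Drug was diluted from a DMSO concentrate. Exposure was 48 h at 37 °C, 5% CO2. Cells were fixed with TCA and stained with SRB, with absorbance read at 515 nm. Percent growth was calculated against time-zero and untreated control.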

[22] = system: MDA-MB-435; assay: Growth inhibition of human MDA-MB-435 cells after 48 hrs by sulforhodamine B assay; conditions: MDA-MB-435, 48 h; for CC50: read-out: LC50 (the source's name)
Summary of the method: (§2)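 Adherent NCI-60 lines were grown in RPMI 1640 with 5% FBS and 2 mM L-glutamine, plated at 5000–40,000 cells/well and preincubated 24 h. They were then exposed to five concentrations (0.01–100 µM, from a DMSO stock) for 48 h at 37 °C, 5% CO2. Cells were fixed with cold TCA (10% final, 60 min, 4 °C) and stained with 0.4% SRB. Dye was solubilized in 10 mM Tris base and A515 read. GI50 was derived from time-zero, control and treated absorbances.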

[23] = system: 786-0; assay: Growth inhibition of human 786-0 cells after 48 hrs by sulforhodamine B assay; conditions: 786-0, 48 h; for CC50: read-out: LC50 (the source's name)
Summary of the method: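 Cells were in RPMI 1640 with 5% FBS and pre-incubated 24 h. Read-out was TCA fixation, SRB staining and absorbance at 515 nm. GI50 was the concentration where [(Ti−Tz)/(C−Tz)]×100 = 50, taken from log concentration vs % growth curves. It is given as ">" the top concentration when not reached.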

[24] = system: MDA-MB-231; assay: Growth inhibition of human MDA-MB-231 cells after 48 hrs by sulforhodamine B assay; conditions: MDA-MB-231, 48 h; summary of the method: as §2
[25] = system: RPMI-8226; assay: Cytotoxicity against human RPMI8226 cells assessed as cell growth at 0.01 uM after 48 hrs by sulforhodamine B assay; conditions: RPMI-8226, 48 h, read-out: Activity
[26] = system: OVCAR-5; assay: Cytotoxicity against human OVCAR5 cells assessed as cell growth at 0.01 uM after 48 hrs by sulforhodamine B assay; conditions: OVCAR-5, 48 h, read-out: Activity

Question: For `Cc1ccc2nc(Nc3c(C)cccc3C)sc2c1`, which growth at 0.01 µM [1] is on record?
Answer: 97%

Question: What about the growth at 0.1 µM [2] of the same molecule?
Answer: 111%

Question: What about the growth at 0.1 µM [3] of the same molecule?
Answer: 105%

Question: What about the growth at 0.1 µM [4] of the same molecule?
Answer: 103%

Question: What about the growth at 0.1 µM [5] of the same molecule?
Answer: 94%

Question: And the growth at 0.1 µM [6]?
Answer: 103%

Question: And the growth at 100 µM [7]?
Answer: 57%

Question: And the growth at 100 µM [8]?
Answer: -10%

Question: And the growth at 100 µM [9]?
Answer: 54%

Question: What about the growth at 100 µM [10] of the same molecule?
Answer: 49%

Question: And the growth at 0.1 µM [11]?
Answer: 84%

Question: What about the growth at 0.1 µM [12] of the same molecule?
Answer: 96%

Question: What about the growth at 1 µM [13] of the same molecule?
Answer: 58%

Question: And the growth at 10 µM [14]?
Answer: 39%

Question: What about the growth at 10 µM [15] of the same molecule?
Answer: 71%

Question: What about the growth at 10 µM [16] of the same molecule?
Answer: 49%

Question: What about the growth at 10 µM [17] of the same molecule?
Answer: 22%

Question: And the growth at 100 µM [18]?
Answer: 22%

Question: And the growth at 100 µM [19]?
Answer: 65%

Question: What about the growth at 10 µM [20] of the same molecule?
Answer: 49.2%

Question: And the growth at 10 µM [21]?
Answer: 54.1%

Question: And the GI50 [22]?
Answer: 0.242 µM

Question: What about the TGI [22] of the same molecule?
Answer: 0.822 µM

Question: What about the CC50 [22] of the same molecule?
Answer: > 100 µM

Question: And the GI50 [23]?
Answer: > 100 µM

Question: What about the TGI [23] of the same molecule?
Answer: > 100 µM

Question: What about the CC50 [23] of the same molecule?
Answer: > 100 µM

Question: And the GI50 [24]?
Answer: 0.528 µM

Question: What about the LC50 (concentration killing 50% of cells) [24] of the same molecule?
Answer: > 100 µM

Question: What about the TGI [24] of the same molecule?
Answer: 59.8 µM

Question: And the growth at 0.01 µM [25]?
Answer: 101%

Question: And the growth at 0.01 µM [26]?
Answer: 93%

Question: Which growth at 0.01 µM [1] does the source give for `Clc1cccc(Cl)c1Nc1nc2cccc(Cl)c2s1` here?
Answer: 106%

Question: What about the growth at 0.1 µM [2] of the same molecule?
Answer: 109%

Question: And the growth at 0.1 µM [3]?
Answer: 102%

Question: And the growth at 0.1 µM [4]?
Answer: 96%

Question: And the growth at 0.1 µM [5]?
Answer: 91%

Question: What about the growth at 0.1 µM [6] of the same molecule?
Answer: 90%

Question: What about the growth at 100 µM [7] of the same molecule?
Answer: -21%

Question: What about the growth at 100 µM [8] of the same molecule?
Answer: -67%

Question: What about the growth at 100 µM [9] of the same molecule?
Answer: -100%

Question: And the growth at 100 µM [10]?
Answer: -100%

Question: And the growth at 0.1 µM [11]?
Answer: 81%

Question: And the growth at 0.1 µM [12]?
Answer: 102%

Question: And the growth at 1 µM [13]?
Answer: 73%

Question: And the growth at 10 µM [14]?
Answer: -93%

Question: And the growth at 10 µM [15]?
Answer: -86%

Question: What about the growth at 10 µM [16] of the same molecule?
Answer: -91%

Question: And the growth at 10 µM [17]?
Answer: -93%

Question: And the growth at 100 µM [18]?
Answer: -32%

Question: What about the growth at 100 µM [19] of the same molecule?
Answer: -58%

Question: What about the growth at 10 µM [20] of the same molecule?
Answer: 3.69%

Question: What about the growth at 10 µM [21] of the same molecule?
Answer: -11.4%

Question: What about the GI50 [22] of the same molecule?
Answer: 0.813 µM

Question: What about the TGI [22] of the same molecule?
Answer: 2.38 µM

Question: What about the CC50 [22] of the same molecule?
Answer: 6.05 µM

Question: And the GI50 [23]?
Answer: 1.03 µM

Question: And the TGI [23]?
Answer: 2.28 µM

Question: And the CC50 [23]?
Answer: 5.03 µM

Question: And the GI50 [24]?
Answer: 0.304 µM

Question: And the LC50 (concentration killing 50% of cells) [24]?
Answer: 4.06 µM

Question: What about the TGI [24] of the same molecule?
Answer: 1.42 µM

Question: What about the growth at 0.01 µM [25] of the same molecule?
Answer: 103%

Question: And the growth at 0.01 µM [26]?
Answer: 102%

Reference: ChEMBL document CHEMBL2040734, “Benzothiazoles: search for anticancer agents” (2012)
